Bioassay records: PubChem, several laboratories
Rows were chosen to be rich in hits. Some 3.5% of all compounds tested hit in one or more screens of this group.
FXIIa inh = inhibitors of human coagulation factor XIIa | P00748 | purified FXIIa, Boc-QGR-AMC fluorogenic substrate, 2 h | inhibition, % at 5 µM | 0.3% of 220,000 active; in the data active = inhibition above about 40%;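 note: 0% = enzyme with no compound and 100% = blank without enzyme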
STAT3 act = STAT3 signaling activation; U3A cells, IL-6 STAT3-luciferase reporter, luminescence; 100% = signal with IL-6 EC80 alone; activation (% of control), % at 5.6 µM; 0.91% of 190,000 active; AID 871;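 active = activation above the screen-wide mean of compound activation plus 3 SD, cut at about 130% in these data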;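 note: 0% = background luminescence of wells with medium and substrate only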
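Material: human U3A cells carrying STAT3-luciferase construct. Measured by: reporter luminescence signal. Timing: compound 1 h, then IL-6 6 h at 37 °C.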
hK5 inh = inhibitors of human kallikrein 5; Q9Y337; AID 873; inhibition, % at 5 µM; recombinant hK5, fluorogenic AMC substrate cleavage; 0.59% of 210,000 active;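 active = inhibition of 40% or more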;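 note: 0% = enzyme controls without compound and 100% = no-enzyme blanks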
FXIa inh 1536 = blocks human coagulation factor XIa protease activity | AID 798 | inhibition, % at 5 µM | P03951 | 0.14% of 220,000 active | purified FXIa, Boc-Glu-Ala-Arg-AMC fluorogenic substrate;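 active = inhibition of at least 40%; inactive = inhibition below 40%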;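 note: fluorescence of freed AMC excited at 355 nm; 0% = enzyme without compound and 100% = no enzyme blank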
thrombin 1536 = thrombin (human) inhibition. 0.26% of 220,000 active. P00734. inhibition, % at 5 µM. alpha-thrombin, Boc-VPR-AMC fluorogenic substrate cleavage;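 active = inhibition at or above 40%; inactive = inhibition below 40%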;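 note: 0% = enzyme with no compound and 100% = wells without enzyme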
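Material: human alpha-thrombin protein. Incubation: reaction at ambient temperature. Technique: fluorescence of released AMC, ex 355 nm, em 460 nm. Control set: no-compound enzyme wells and no-enzyme blanks. Also added: Boc-VPR-AMC substrate, 15 µM final. Buffer or medium: pH 7.5 Tris (50 mM) with NaCl 150 mM, Tween 20 0.05%.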
AHR activator = activates the human aryl hydrocarbon receptor; 2.5% of 320,000 active; AHR-responsive luciferase reporter cells, luminescence; activation, % at 5 µM; AID 2796; in the data active = activation above about 47%;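 note: 0% = vehicle wells and 100% = reference agonist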
Target sequence (P35869 whole entry, looked up): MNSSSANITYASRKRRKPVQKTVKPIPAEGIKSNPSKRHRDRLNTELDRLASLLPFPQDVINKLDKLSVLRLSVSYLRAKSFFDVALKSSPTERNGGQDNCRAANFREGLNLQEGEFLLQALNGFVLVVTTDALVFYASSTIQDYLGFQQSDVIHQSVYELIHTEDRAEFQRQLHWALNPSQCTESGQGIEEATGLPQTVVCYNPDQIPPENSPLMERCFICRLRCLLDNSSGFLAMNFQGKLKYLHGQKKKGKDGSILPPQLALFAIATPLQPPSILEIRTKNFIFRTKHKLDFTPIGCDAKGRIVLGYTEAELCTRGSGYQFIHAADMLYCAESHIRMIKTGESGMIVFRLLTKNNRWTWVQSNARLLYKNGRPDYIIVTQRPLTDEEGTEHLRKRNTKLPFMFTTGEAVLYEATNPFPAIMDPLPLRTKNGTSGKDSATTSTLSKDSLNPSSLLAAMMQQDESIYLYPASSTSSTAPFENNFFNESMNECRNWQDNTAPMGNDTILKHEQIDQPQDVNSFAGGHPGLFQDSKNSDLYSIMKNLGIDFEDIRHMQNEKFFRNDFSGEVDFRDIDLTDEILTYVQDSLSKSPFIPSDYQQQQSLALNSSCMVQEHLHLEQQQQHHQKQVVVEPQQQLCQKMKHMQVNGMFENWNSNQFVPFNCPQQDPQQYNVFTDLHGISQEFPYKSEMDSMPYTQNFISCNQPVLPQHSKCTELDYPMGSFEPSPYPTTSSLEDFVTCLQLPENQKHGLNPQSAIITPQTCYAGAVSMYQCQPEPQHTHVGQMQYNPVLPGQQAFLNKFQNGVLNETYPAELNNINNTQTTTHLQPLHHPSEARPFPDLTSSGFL
An asterisk follows results filed as active; i = inactive; . = not tested or not shown.

SMILES	FXIIa inh	STAT3 act	hK5 inh	FXIa inh 1536	thrombin 1536	AHR activator
C=C1C(=O)O[C@@H]2[C@H]1[C@@H](OC(=O)/C(C)=C/C)C/C(C)=C\C(=O)/C=C(\C)[C@@H]2O	5	.	-2	0	-2	-5
Nn1c(SCC(=O)Nc2ccc(F)cc2F)nnc1-c1cccnc1	34	97	41*	10	34	13
COc1ccc(OC)c(CNC(=O)CCc2cn(C)c3ccccc23)c1	.	.	.	.	.	13
C=CCc1c(C)[nH]c2c(OC)cccc2c1=S	29	100	46*	26	20	6
COc1cc(OC)c(OC)cc1/C=C1\CCC(C2CCCC2)C1=O (stereo unspecified)	10	102	5	3	2	55*
COCCNC(=O)c1nn(-c2cc(OC)cc(OC)c2)c(=O)c2ccccc12	18	96	66*	15	8	32
COc1cc(OC)cc(-c2nnc(NC(=O)CCS(=O)(=O)c3ccc(C)cc3)o2)c1	.	.	.	.	.	65*
CC(C)(C)NC(=O)c1cc(-c2ccc3c(c2)OCO3)nc2ccccc12	.	.	.	.	.	70*
O=C(Cc1ccccc1)N/N=C/c1cc(Br)cc(Br)c1O	.	.	.	.	.	2
O=[N+]([O-])c1ccc(Oc2cccc(F)c2)c2ccncc12	14	121	7	3	3	55*
CCc1cc2c(SCC(=O)Nc3ccc(NC(C)=O)cc3)ncnc2s1	.	.	.	.	.	-1
N#C/C(=C\c1ccncc1)c1nc2ccccc2[nH]1	1	83	-5	-1	-7	.
O=c1[nH]c(=O)n(Cc2ccco2)c2c1C(C(F)(F)F)(C(F)(F)F)N=C(c1ccc(F)cc1)N2	4	60	4	-3	-3	2
Cc1ccc(C(=O)N2C(CC(=O)Nc3ccc(Cl)cc3)C(=O)NC3CCCCC32)cc1 (stereo unspecified)	11	102	18	-3	50*	0
O=C(COC(=O)Cc1ccsc1)Nc1ccc(Br)cc1F	.	.	.	.	.	7
COc1ccc(NC(=O)c2cc(-c3cccs3)on2)c(OC)c1	.	.	.	.	.	1
COc1ccccc1NC(=O)CSc1nnc(-c2ccoc2C)o1	.	.	.	.	.	-2
COc1cc2c(cc1C1NC(=S)NC(C)=C1C(N)=O)CCCC2 (stereo unspecified)	3	74	-1	-7	-13	2
Cc1ccc2c(cnn2C(=O)CCC(=O)NC2CCCCC2)c1	.	.	.	.	.	2
COc1ccc(C(=O)c2oc3ccc(OC)cc3c2NC(C)=O)cc1	-3	86	-7	-1	-14	19
O=C(Cn1cnc2ccccc2c1=O)c1ccccc1	16	106	-3	8	0	48*
CCC(C)c1ccc(NC(=O)Nc2cccnc2)cc1 (stereo unspecified)	.	.	.	.	.	79*
COC(=O)C1=C(N)Oc2cc(C)n(CC3CCCO3)c(=O)c2C1c1ccc(Cl)cc1 (stereo unspecified)	15	108	0	0	1	4
Nn1c(SCC(=O)N2CCN(S(=O)(=O)c3ccccc3)CC2)nnc1-c1cccs1	12	104	-4	-3	-4	-1
Cc1cc(=O)oc2c(C(=O)/C=C\c3cccs3)c(O)ccc12	17	117	-18	13	4	73*
SMILES	FXIIa inh	STAT3 act	hK5 inh	FXIa inh 1536	thrombin 1536	AHR activator
COc1ccccc1-c1sc2ccccc2c1-c1ccc2c(c1)OCO2	.	.	.	.	.	33
CSc1nc(-c2ccccc2)nn1S(=O)(=O)c1ccc(Cl)cc1	14	102	10	-19	1	1
COc1ccccc1NC(=O)c1cc2ccccc2o/c1=N\O	11	.	-14	5	-4	67*
Cc1cc(C)cc(NC(=O)Nc2ccc3ccccc3n2)c1	5	.	3	2	-1	56*
CC(=O)N1CCC(C(=O)Nc2ccc(S(=O)(=O)N3CCCCC3)cc2)CC1	.	.	.	.	.	-1
COc1ccc(CNC(=O)COc2ccc(S(=O)(=O)N3CCOCC3)cc2C)cc1	.	.	.	.	.	-1
CC(C)C(NC(=O)c1ccccc1NC(=O)c1ccccc1)C(=O)NCCCn1ccnc1 (stereo unspecified)	.	.	.	.	.	3
O=S(=O)(Cc1ccccc1)N1CCc2ccccc2C1	2	83	-9	-3	-4	15
COc1ccc(C2CC(c3c(O)cc(C)oc3=O)=NCCS2)c(OC)c1 (stereo unspecified)	5	164*	-2	5	4	6
O=C(COC(=O)Cc1c(Cl)cccc1Cl)Nc1ccc(OC(F)(F)F)cc1	9	98	-20	7	-4	67*
Brc1c(-c2ccccc2)nc2n1Cc1ccccc1-2	3	.	-1	-1	-11	54*
COc1cc(/C=N/Nc2ccc(Cl)c(C(=O)O)c2)ccc1OC(=O)c1cccs1	9	105	-14	1	-11	6
C=CCc1ccccc1OCCSc1nc2ccc([N+](=O)[O-])cc2s1	-1	111	-3	2	-6	56*
CC1(C)C2CC=C(/C=N/NC(=S)Nc3cccnc3)C1C2 (stereo unspecified)	5	107	6	-1	-3	65*
Cc1occc1C(=O)Nc1nnc(-c2cccs2)s1	7	112	6	1	9	76*
Nc1nc(Nc2ccccc2)sc1C(=O)c1ccccc1	10	.	4	3	-10	8
CCc1ccc2[nH]c3nc(C)cc(C)c3c(=O)c2c1	1	98	-18	0	-9	48*
Clc1nccnc1N/N=C/c1ccc(Br)cc1	.	.	.	.	.	63*
O=C(Nc1ccccc1)c1cc([N+](=O)[O-])ccc1NC1CCCCC1	8	103	-3	0	-6	52*
COc1ccc(N/N=C(C)/C(=N/O)C(=O)Nc2ccccc2)cc1	-2	104	-2	2	-5	11
O=C(Nc1ccccc1OC(F)F)c1ccc(F)cc1	12	100	-7	-1	-3	-1
CCOC(=O)c1c(C)oc2c1c(C(c1cccnc1)N1CCOCC1)c(O)c1ccccc12 (stereo unspecified)	5	133*	2	-4	-2	9
COc1ccc(C)cc1NC(=O)Nc1cccc(C)c1	3	93	.	-2	-1	34
O=C(N/N=C/c1cn(-c2ccccc2)nc1-c1ccccc1)c1ccco1	21	91	-2	3	-3	2
CCCCNC(=O)Cc1coc2ccc3ccccc3c12	20	99	58*	1	8	8
CCn1nc(C)cc1C(=O)n1nc(C)c(Sc2ncccn2)c1C	18	.	4	9	-5	1
Cc1cccc2c3nc4ccccc4nc3n(C)c12	.	.	.	.	.	69*
CN(c1ccc(C(=O)NCc2ccccc2)cc1)S(C)(=O)=O	23	100	40*	6	25	0
CC(=O)N1CCn2c3ccc(C)cc3c3cccc1c32	10	90	12	5	-3	71*
